Screening results as filed in PubChem.
TRPC6 activator – mouse TRPC6 channel activators, primary screen, cell-based, HEK293, membrane potential dye; 310,000 tested, 0.13% active; HEK293-TRPC6 membrane potential dye fluorescence; stronger effect = higher value; Short transient receptor potential channel 6 (Mus musculus), Q61143; B-score at 10 µM;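 active means B-score of the integrated fluorescence ratio above library mean plus 3 SD, and starting fluorescence ratio within library mean plus 5 SD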;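 further: higher score means more depolarization so channel activation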
Kir21 inh – inhibitors of mouse Kir2.1 inward-rectifier potassium channel. 310,000 tested, 0.85% active. HEK293-Kir2.1, FluxOR thallium flux fluorescence; stronger effect = lower value. B-score at 10 µM;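 active means fluorescence ratio B-score at or below minus 3 SD of library scores, with starting-brightness B-score within 2 SD, cut at about -4.2 in these data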;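 further: channel flux triggered by added potassium and thallium sulfate stimulus; B-score of peak minus minimum fluorescence over baseline after thallium stimulus; more negative B-score means stronger Kir2.1 block with less thallium influx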
TRPC4 agonist – activators of mouse TRPC4 channel, primary screen, Fluo4 calcium, HEK293 TRPC4beta/mu-opioid cells; Short transient receptor potential channel 4 (Mus musculus), Q9QUQ5; Fluo4 calcium fluorescence; stronger effect = higher value; B-score at 10 µM; 310,000 tested, 0.49% active; AID 2237, 2010;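 active means B-score above 5 SD of library B-scores, and initial fluorescence ratio not above library mean plus 5 SD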;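 further: positive B-score marks a calcium rise read as TRPC4 activation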
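Material: HEK293 stable line with TRPC4beta plus mu-opioid receptor; technique: Fluo4 calcium-sensitive dye fluorescence, kinetic, 1 Hz baseline; timing: Fluo4 dye loading 45 min at room temperature, 110 s recording; controls: assay buffer as low control, maximal DAMGO as high control; read-out: integrated baseline-normalised fluorescence ratio, converted to per-well B score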
TRPC4 PAM – positive allosteric modulators of TRPC4, primary screen, cell-based, mouse TRPC4beta, HEK293 mu-opioid, Fluo-4 calcium; Short transient receptor potential channel 4 (Mus musculus), Q9QUQ5; DAMGO EC20, Fluo-4 Ca2+ flux; stronger effect = higher value; B-score at 10 µM; 310,000 tested, 0.42% active; AID 2227, 2009;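 active means B-score of calcium response area above 5 SD of library B-scores, with initial fluorescence ratio within 5 SD of library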;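 further: B-score of integrated fluorescence ratio over time as area under calcium response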
TRPC4 block – inhibitors of mouse TRPC4 channel, primary screen, Fluo4 calcium, HEK293 TRPC4beta/mu-opioid cells; Short transient receptor potential channel 4 (Mus musculus), Q9QUQ5; DAMGO-evoked Fluo4 calcium flux; stronger effect = lower value; B-score at 10 µM; 300,000 tested, 0.39% active;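 active means B-score over 3 SD under the library average, no early fluorescence shift, positive overall ratio signal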
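Assay system – HEK293 line stably carrying TRPC4beta and mu-opioid receptor · Doses – single dose · Detection – Fluo4 calcium-dye fluorescence, kinetic read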
TRPC6 inhibitor – mouse TRPC6 channel inhibitors, primary screen, cell-based, HEK293, membrane potential dye; 310,000 tested, 1.1% active; AID 2553, 2010; B-score at 10 µM; ACh-evoked depolarization; stronger effect = lower value; Short transient receptor potential channel 6 (Mus musculus), Q61143;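 active means B-score under library mean minus 3 SD, initial fluorescence not abnormally high, positive integrated signal ratio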;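 further: B-score derived from integrated fluorescence ratio over the kinetic read; more negative B-score means stronger inhibition of depolarization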
hERG ctr – hERG channel inhibition, counter-screen for Kir2.1 inhibitor project, cell-based, thallium flux | shares compounds with Kir21 inh | hERG-expressing cells | inhibition, % at 10 µM | 320 tested, 20% active;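 further: host cells are CHO cells stably expressing hERG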
Target sequence (Q12809 whole entry, looked up): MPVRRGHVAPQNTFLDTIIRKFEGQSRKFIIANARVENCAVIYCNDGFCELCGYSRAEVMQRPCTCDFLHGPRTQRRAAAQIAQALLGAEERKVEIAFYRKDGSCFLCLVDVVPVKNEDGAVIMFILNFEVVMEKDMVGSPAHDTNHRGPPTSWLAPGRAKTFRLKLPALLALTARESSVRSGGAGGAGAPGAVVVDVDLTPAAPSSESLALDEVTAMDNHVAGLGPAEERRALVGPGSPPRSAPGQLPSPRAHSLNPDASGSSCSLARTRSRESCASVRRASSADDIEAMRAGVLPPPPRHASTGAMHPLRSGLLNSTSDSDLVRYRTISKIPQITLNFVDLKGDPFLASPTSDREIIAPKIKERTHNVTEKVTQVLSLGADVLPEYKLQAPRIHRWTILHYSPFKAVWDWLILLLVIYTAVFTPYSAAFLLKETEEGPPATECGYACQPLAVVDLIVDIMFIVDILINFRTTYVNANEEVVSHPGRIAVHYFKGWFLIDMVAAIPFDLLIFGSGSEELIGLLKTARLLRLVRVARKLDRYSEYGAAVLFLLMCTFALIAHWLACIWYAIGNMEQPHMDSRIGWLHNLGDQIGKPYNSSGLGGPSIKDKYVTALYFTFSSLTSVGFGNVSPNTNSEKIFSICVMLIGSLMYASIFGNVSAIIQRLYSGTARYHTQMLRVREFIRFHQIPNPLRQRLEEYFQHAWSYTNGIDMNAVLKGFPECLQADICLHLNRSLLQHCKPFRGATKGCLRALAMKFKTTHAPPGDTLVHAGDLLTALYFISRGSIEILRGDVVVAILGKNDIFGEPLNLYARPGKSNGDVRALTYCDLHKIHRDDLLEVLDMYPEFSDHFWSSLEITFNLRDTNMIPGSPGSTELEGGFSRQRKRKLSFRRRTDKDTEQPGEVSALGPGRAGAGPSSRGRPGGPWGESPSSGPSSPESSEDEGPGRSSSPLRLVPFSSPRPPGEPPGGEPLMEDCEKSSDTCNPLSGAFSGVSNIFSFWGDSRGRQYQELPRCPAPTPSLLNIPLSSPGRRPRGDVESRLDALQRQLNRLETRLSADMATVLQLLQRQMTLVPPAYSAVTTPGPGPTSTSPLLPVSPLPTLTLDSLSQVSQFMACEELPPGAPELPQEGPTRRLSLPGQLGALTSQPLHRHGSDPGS
KCNK9 inh – KCNK9 channel inhibition, selectivity assay for Kir2.1 inhibitor project, cell-based; inhibition, % at 10 µM; KCNK9-expressing cells, ion flux inhibition; AID 2329, 2010; shares compounds with Kir21 inh; 320 tested, 5% active
Kir21 ephys inh – mouse Kir2.1 channel blockers, Kir2.1 inhibitor project, cell-based, secondary, automated electrophysiology | shares compounds with Kir21 inh | Kir2.1 cells, automated patch-clamp current inhibition | inhibition, % at 25 µM | 320 tested, 71% active | AID 463252, 2010
The depositor's hits bear a star; i = inactive; nt = no result shown. Shown are actives, neighbours in structure and some others; about 2.9% of the full set was active somewhere. Unless noted, how the calls were made is not given here.

SMILES	TRPC6 activator	Kir21 inh	TRPC4 agonist	TRPC4 PAM	TRPC4 block	TRPC6 inhibitor	hERG ctr	KCNK9 inh	Kir21 ephys inh
CC(=O)N(C)c1ccc(NC(=O)Cc2cccs2)cc1	i	1.7	i	i	i	i	nt	nt	nt
COc1cc(C2c3[nH]c4ccccc4c3C[C@H]3C(=O)N(C4CC4)CC(=O)N23)ccc1OC(C)C (stereo partly specified)	i	2.1	i	i	i	i	nt	nt	nt
CC1(C)Cc2c(sc(NC(=O)C(=O)NCCCN3CCOCC3)c2C#N)CO1	i	0.65	i	i	i	i	nt	nt	nt
CN(C)CCCOc1ccc(C(C)(C)c2ccccc2)cc1	i	-6.6*	i	i	i	i	i	i	39%*
CC(C)CCC(CCNCc1ccccn1)c1ccc(Cl)cc1 (stereo unspecified)	i	-6.7*	i	i	i	i	70%*	i	i
CCOc1nc(C)cc(C)c1S(=O)(=O)c1ccc(Cl)cc1	i	-6.4*	i	i	i	i	i	i	i
O=C(NCCCN1CCOCC1)c1ccc(CSc2ccc(Cl)cc2)cc1	i	-7.8*	i	i	i	i	46%*	i	21%*
Clc1ccc(-c2cc(C3CCNCC3)[nH]n2)cc1	i	-8.9*	i	i	i	i	i	i	i
CC(C)(C)OC(=O)NCCc1nnc(SCc2ccc(Cl)cc2Cl)o1	i	-8.9*	i	i	i	i	i	i	48%*
Cc1cc(C(=O)Nc2ccon2)cs1	i	0.01	i	i	i	i	nt	nt	nt
CCCCCCSC1=C(C#N)C(c2ccc(C)o2)CC(=O)N1 (stereo unspecified)	i	-6*	i	i	i	i	i	i	i
CC(=O)N1CCN(C(=O)c2ccc(S(=O)(=O)Nc3cccc(C(F)(F)F)c3)cc2)CC1	i	4	i	i	i	i	i	i	i
CCn1cc(C(=O)NCCc2ccccc2)c(=O)c2cc(S(=O)(=O)N(C)C)ccc21	i	3.5	i	i	i	i	i	i	i
Cc1ccccc1OCc1csc(N)n1	i	-0.08	i	i	i	i	nt	nt	nt
COc1cc(C)ccc1OCCCCNCc1ccccc1	i	-5.8*	i	i	i	i	i	i	37%*
COc1ccc(C)cc1NC(=O)CNc1ccccc1CN(C)C1CCCCC1	i	-2.4	i	i	i	i	nt	nt	nt
COc1cc(CNCc2ccccn2)ccc1OCc1ccc(Cl)cc1Cl	i	-6*	i	i	i	i	65%*	i	34%*
COCCCNC(=O)COc1ccc2oc3c(c2c1)CCCC3	i	-0.46	i	i	i	i	nt	nt	nt
COc1ccccc1/C=C(\NC(=O)c1ccccc1)C(=O)NCc1ccco1	i	3.9	i	i	i	i	i	i	i
O=C(Nc1cccc(/C=C/c2ccccn2)c1)c1cc(Cl)ccn1	i	-0.77	i	i	i	i	nt	nt	nt
Cc1cc(C)c(OCCCCN(C)Cc2ccccc2)c(C)c1	i	-7.8*	i	i	i	i	i	i	36%*
COc1cc(CNCc2ccc(Br)cc2)cc(OC)c1	i	-7.5*	i	i	i	i	i	i	72%*
Cc1cc(C)c(C)c(S(=O)(=O)NCC(=O)Nc2ccccc2F)c1C	i	-6.9*	i	i	i	i	i	i	i
Cc1onc(-c2ccccc2)c1CNS(=O)(=O)c1cccc(Cl)c1	i	-9.8*	i	i	i	i	i	i	12%*
Cn1c(-c2ccc(F)cc2)cnc1NCc1ccc(F)cc1	i	-10*	i	i	-6*	i	i	i	60%*
SMILES	TRPC6 activator	Kir21 inh	TRPC4 agonist	TRPC4 PAM	TRPC4 block	TRPC6 inhibitor	hERG ctr	KCNK9 inh	Kir21 ephys inh
O=C(Oc1ccc(C(=S)N2CCOCC2)cc1)c1ccccc1F	i	-7.6*	i	i	i	i	i	i	i
CC1(c2nnc(-c3cccc(Cl)c3)o2)CC(c2ccc(Br)cc2)=NO1 (stereo unspecified)	i	-0.79	i	i	i	i	nt	nt	nt
CCOC(=O)[C@@H]1[C@H]2COc3cc(OC)ccc3[C@@H]2N2C(=O)N(c3cccc(Cl)c3)C(=O)[C@@]12C	i	-0.19	i	i	i	i	nt	nt	nt
S=C(NCC1CCCO1)N1CCN(c2nc(-c3ccc(Cl)cc3)cs2)CC1 (stereo unspecified)	i	1.3	i	i	i	i	i	i	i
O=C(Nc1cc(Cl)cc(Cl)c1)c1cccc(OC(F)F)c1	i	4.3	i	i	nt	i	i	45%*	i
Cc1c(Br)cc(C(=O)OC2CCN(C)CC2)c(C)c1C	i	-10*	i	i	i	i	i	i	45%*
Cc1ccc([N+](=O)[O-])cc1S(=O)(=O)NCC1COc2ccccc2O1 (stereo unspecified)	i	-6.4*	i	i	i	i	i	36%*	11%*
O=C(COc1ccc(Cl)cc1)NCc1ccncc1	i	0	i	i	i	i	nt	nt	nt
COc1cc(/C=C/c2cc(OC(C)=O)c3ccccc3n2)c(OC(C)=O)c([N+](=O)[O-])c1	i	2.7	i	i	i	i	nt	nt	nt
CN(CC(=O)Nc1ccc(F)c(F)c1F)C(=O)CCc1nc2sc3c(c2c(=O)[nH]1)CCCC3	i	2	i	i	i	i	nt	nt	nt
